Reference: PubChem BioAssay AID2237 (Johns Hopkins Ion Channel Center, 2010)
In all, about 310,000 compounds went through this assay and about 1,500 (0.48%) were called active.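 Rule for the calls: active = B-score above 5 SD of library B-scores, and initial fluorescence ratio not above library mean plus 5 SD; inactive = the rest.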 This excerpt belongs to a sample that is enriched for actives.

The molecules below were run against Short transient receptor potential channel 4 (Mus musculus) (UniProt Q9QUQ5) (assay: TRPC4 cation channel opening, calcium rise – Fluo4 calcium, HEK293 TRPC4beta/mu-opioid cells, primary screen (AID 2237;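 for B-score: positive B-score marks a calcium rise read as TRPC4 activation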)). Details: Fluo4 calcium fluorescence, at 10 µM; stronger effect = higher value.
Outline: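 Material: TRPC4beta and mu-opioid receptor HEK293 stable cells | Incubation: 45 min room-temperature Fluo4 loading, 110 s read | Detection: Kinetic Fluo4 calcium fluorescence | Measure: Integrated baseline-normalised fluorescence ratio, converted to per-well B score | Benchmarks: Low control buffer alone, high control maximal DAMGO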

Short transient receptor potential channel 4 (Mus musculus), sequence (Q9QUQ5 whole entry, looked up): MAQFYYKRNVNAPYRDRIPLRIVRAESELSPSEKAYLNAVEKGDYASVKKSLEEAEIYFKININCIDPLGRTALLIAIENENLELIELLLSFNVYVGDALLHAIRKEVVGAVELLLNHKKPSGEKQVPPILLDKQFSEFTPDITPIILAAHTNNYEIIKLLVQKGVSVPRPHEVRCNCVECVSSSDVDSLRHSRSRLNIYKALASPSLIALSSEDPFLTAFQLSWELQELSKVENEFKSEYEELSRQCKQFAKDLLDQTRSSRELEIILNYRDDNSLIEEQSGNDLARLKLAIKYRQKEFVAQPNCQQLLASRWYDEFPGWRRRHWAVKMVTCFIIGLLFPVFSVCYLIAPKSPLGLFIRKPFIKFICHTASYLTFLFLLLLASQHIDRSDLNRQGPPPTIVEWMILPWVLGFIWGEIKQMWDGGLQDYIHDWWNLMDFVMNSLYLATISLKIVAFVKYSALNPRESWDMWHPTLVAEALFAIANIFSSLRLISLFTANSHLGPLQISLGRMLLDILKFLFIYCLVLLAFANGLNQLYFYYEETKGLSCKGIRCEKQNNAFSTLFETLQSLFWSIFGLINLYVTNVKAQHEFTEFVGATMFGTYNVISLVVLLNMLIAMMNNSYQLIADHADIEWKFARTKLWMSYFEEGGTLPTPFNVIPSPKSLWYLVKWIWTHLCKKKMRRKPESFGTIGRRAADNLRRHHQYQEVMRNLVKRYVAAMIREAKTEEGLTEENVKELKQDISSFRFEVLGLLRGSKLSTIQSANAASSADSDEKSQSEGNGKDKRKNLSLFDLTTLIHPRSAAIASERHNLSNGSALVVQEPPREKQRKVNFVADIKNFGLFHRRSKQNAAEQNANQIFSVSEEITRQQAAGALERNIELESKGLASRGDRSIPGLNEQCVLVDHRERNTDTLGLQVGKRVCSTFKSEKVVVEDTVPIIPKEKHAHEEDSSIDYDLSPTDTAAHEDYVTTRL

B-score, active:
CN(C)CCCN(C(=O)c1ccc(S(=O)(=O)N2CCCc3ccccc32)cc1)c1nc2ccc(F)cc2s1 197
CCOC(=O)C1(CC2CCCCO2)CCN(Cc2nc(-c3cccs3)oc2C)CC1 (centres undefined) 73
CCCC(=O)NC(C)C(c1cccs1)N1CCN(c2ccccc2)CC1 (centres undefined) 87
COc1ccc(C(=O)NNC(=S)NC(=O)c2ccccc2)cc1 180
CCCc1nc2c(C)cc(-c3nc4ccccc4n3C)cc2n1Cc1ccc(-c2ccccc2C(=O)O)cc1 95
Cc1onc(-c2ccccc2)c1C(=O)NNC(=S)NC(=O)c1ccc(F)cc1 185
CCOc1ccc(NS(=O)(=O)c2ccc(C(=O)NC3CCN(Cc4ccccc4)CC3)cc2)cc1 49
Oc1c(Cl)cc(Cl)c(Cl)c1Cc1c(O)c(Cl)cc(Cl)c1Cl 53
CC(Oc1ccc2ccccc2c1)C(=O)NNC(=S)NC(=O)c1ccco1 (centres undefined) 65
OCCNCCOc1ccc(Cl)c(Cl)c1 70
COc1cc(OC)c(-n2cc(-c3ccc(Cl)cc3)[nH]c2=O)cc1Cl 63
CCCCN(CC)CCCNC(=O)CS(=O)(=O)Cc1nc(-c2cccc(OC)c2)oc1C 56
CCCc1ccc(OCC(=O)NNC(=S)NC(=O)c2ccco2)cc1 66
Cc1cc(C)cc(C(=O)N(CCc2ccccc2)C2=CC3CCC(C2)N3C)c1 (centres undefined) 75
CC1CCCN(CCOCCOc2ccccc2-c2ccccc2)C1 (centres undefined) 54
OC(CNCCc1ccc(Cl)cc1Cl)COc1ccccc1 (centres undefined) 44

B-score, inactive:
OC(CNCc1ccc2c(c1)OCO2)COc1ccccc1 (centres undefined)
COc1ccc(CNC(=O)c2ccc3oc(C(C)C)nc3c2)cc1
CC(=O)c1ccc(S(=O)(=O)Nc2ccc(-c3ccc4nncn4n3)cc2)cc1
CCC1(CC)Cc2ccccc2-c2nc(CCl)[nH]c(=O)c21
CN(Cc1ccco1)S(=O)(=O)c1nnc(NC(=O)c2ccccc2)s1
O=C(NCc1cccnc1)c1cnc2ccccc2n1
COc1cc(CO)ccc1OCC(=O)Nc1cccc2ccccc12
COC(=O)C1(C)CC1(c1ccccc1)c1ccccc1 (centres undefined)
CN(CCO)S(=O)(=O)c1ccc2c(c1)C(=O)c1cc(S(=O)(=O)N(C)CCO)ccc1-2
COc1ccc(Cl)cc1NC(=O)[C@@H]1CCCN1C(=O)c1cccs1
CC(=O)N1CCN(CC(c2ccccc2)c2ccccc2)CC1
CCNS(=O)(=O)c1ccc(CCC(=O)N2CCN(c3ccc(OC)cc3)CC2)cc1
CC1CN(CCCOc2ccccc2-c2ccccc2)CC(C)O1 (centres undefined)
Cc1ccc(CCN2CC(C(=O)NCCc3ccccc3)CC2=O)cc1 (centres undefined)
COc1ccc(C)cc1N(CC(=O)N1CCCC1)S(=O)(=O)c1ccccc1
CCOC(=O)c1ccc(NC(=O)c2c(NCc3ccccc3)[nH]c(=O)[nH]c2=O)cc1
CC(=O)NC1(c2ccc(F)cc2)CCN(C(=O)c2c(F)cccc2F)CC1
c1ccc(C[C@H]2CNCCN2CCC23CC4CC(CC(C4)C2)C3)cc1
COc1ccc(C(=O)NNC(=S)NC(=O)c2ccccc2[N+](=O)[O-])cc1
CCOC(=O)c1cc(C#N)c(N2CCCCC2)nc1-c1ccccc1
COc1ccc(/C=N/N(C)C2=NS(=O)(=O)c3ccccc32)cc1OC
NC(=O)c1cc2ccccc2o/c1=N/NC(=O)c1cccc(F)c1
O=c1[nH]c(CN2CCN(S(=O)(=O)c3ccc4c(c3)OCCO4)CC2)nc2sc3c(c12)CCCC3
O=C(COc1ccc(Br)cc1F)NC1CCN(Cc2ccccc2)CC1
Cc1ccc(S(=O)(=O)N2CCC(N3CCCCCC3)CC2)cc1
COc1ccc(Br)cc1CN(C)CC(=O)Nc1cc([N+](=O)[O-])ccc1OC
CCOc1ccccc1-c1nc(CN2CCC(C(=O)N3CCOCC3)CC2)c(C)o1
CCN(CC)CCN(C(=O)c1cc(Cl)sc1Cl)c1nc2cc3c(cc2s1)OCO3
CCOc1ccc(C(=O)NC2CCN(S(=O)(=O)CC)CC2)cc1
Cc1ccc(S(=O)(=O)NCCC(=O)NNC(=O)C2COc3ccccc3O2)cc1 (centres undefined)
Cc1cc(NS(=O)(=O)c2ccc(NC(=O)C(C)Oc3cccc(C)c3C)cc2)nc(C)n1 (centres undefined)
O=S(=O)(c1ccccc1)N1CCC(c2ccccc2)CC1
CNc1[nH]ncc1[N+](=O)[O-]
CCOC(=O)C1CCCCN1Cc1ccc(OC)c(OC)c1OC (centres undefined)
COc1cccc(/C=N/NC(=O)C(=O)N2CCCC2)c1
C=CCc1ccc(OCCOc2cccc(/C=N/n3cnnc3)c2)c(OC)c1
CC(=O)c1ccc(N2CCN(C(=O)CCc3ccccc3)CC2)cc1
CC(=O)N1CC2(C)CN(C(C)=O)CC(C)(C1)C2=O
COc1cc(C(=O)N(C)Cc2cccc(OC)c2OC)ccc1OCC(=O)Nc1cccc(C(F)(F)F)c1
O=C(CNS(=O)(=O)c1ccc(Br)s1)N1CCN(C(=O)c2ccco2)CC1
COc1ccc(C(CNC(=O)c2ccc(S(=O)(=O)Nc3ccccc3F)cc2)N(C)C)cc1 (centres undefined)
O=C(NCc1ccccc1)C1=C[C@H](C2CC2)C[C@H](OCc2ccc(CO)cc2)O1
CCC(=O)Nc1nnc(S(=O)(=O)N(CC(C)C)c2ccccc2)s1
CC1CCN(CC(=O)Nc2nccs2)CC1
OCCNCc1cccc(OCc2ccccc2Cl)c1
CN1CCN(C(=O)CCc2ncc(C(F)(F)F)cc2Cl)CC1
COc1ccc(Cl)cc1NC(=O)CNc1ccccc1F
COC(=O)CC(=O)N1CCN(c2ccc(Cl)c(Cl)c2)CC1
O=C(COc1ccccc1Cl)N1CCCCCCC1
COC(=O)C1=C(C)N(C)C(=S)NC1c1ccccc1 (centres undefined)
CCN(CC(=O)NCc1cccs1)C(=O)c1ccc(OC)c(S(=O)(=O)N2CCOCC2)c1
CCNc1nc(SCCOc2ccccc2)nc(N(C)C)n1
CCOc1ccccc1C1CC(c2ccccc2)Nc2nc(N)nn21 (centres undefined)
CCOc1ccc(N(CC(=O)NCCOc2ccccc2OC)S(=O)(=O)c2ccccc2)cc1
COc1cccc2cc(C(N)=O)/c(=N\NC(=O)c3ccccc3)oc12
CCOc1ccc(NS(=O)(=O)c2ccc(C(=O)NCC(c3ccccc3OC)N3CCCC3)cc2)cc1 (centres undefined)
CCN1C(=O)[C@H]2[C@@H](c3ccc(-c4ccc(OC)cc4)cc3)N[C@@](Cc3ccccc3)(C(=O)OC)[C@H]2C1=O
COC(=O)C1CCN(C(=O)NC2CC(=O)N(c3ccc4c(c3)OCCO4)C2)CC1 (centres undefined)
O=S(=O)(NCCc1ccncc1)c1ccccc1
Cc1ccc(CN2CCN(c3ccccc3Cl)CC2)o1
CCCc1ccc(OCCNC(=O)c2ccco2)cc1
CC1(C)CC(=O)c2ccc(O)cc2O1
CCOC(=O)c1cnn(Cc2ccccc2Cl)c1N
